This is a sample that favours compounds with a hit; in the whole collection about 0.89% have one here.
NTR1 ag: agonists of human neurotensin receptor NTR1. NTR1-U2OS beta-arrestin-GFP spot imaging, agonist mode. activation, % at 20 µM. P30989. 330,000 tested, 0.17% active;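 active means activation at or above 40% of the spot to cytoplasm intensity ratio, with at least 20 cells analyzed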;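 further: 0% = DMSO without peptide and 100% = 100 nM NTR1 peptide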
Target sequence (P30989 whole entry, looked up): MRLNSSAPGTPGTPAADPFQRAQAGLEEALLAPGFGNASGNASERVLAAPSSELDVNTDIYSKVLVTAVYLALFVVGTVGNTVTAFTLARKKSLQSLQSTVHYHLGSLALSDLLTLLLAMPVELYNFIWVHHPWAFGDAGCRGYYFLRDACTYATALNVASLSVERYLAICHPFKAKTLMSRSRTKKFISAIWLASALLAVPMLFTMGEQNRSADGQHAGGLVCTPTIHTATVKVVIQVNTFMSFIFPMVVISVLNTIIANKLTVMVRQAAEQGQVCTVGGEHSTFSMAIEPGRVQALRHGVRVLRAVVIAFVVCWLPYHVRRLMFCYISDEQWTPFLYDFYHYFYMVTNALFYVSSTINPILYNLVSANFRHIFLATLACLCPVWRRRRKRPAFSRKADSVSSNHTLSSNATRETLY
Xi reactivation: reactivates the inactive X chromosome in mouse fibroblasts; AID 743238; XiGFP mouse fibroblasts, % GFP-positive cells imaging, 3 d; cells co-treated with 5-aza-dC sensitizer; scaled so ellipticine positive control = 100%; 360,000 tested, 0.055% active; activation, % at 7.58 µM;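 active means mean normalized replicate activation at least 10% and every replicate at or above 10%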;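 further: 0% = median of on-plate neutral control wells and 100% = ellipticine 6 µM median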
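Schedule: 3 d treatment, 15 min room-temperature fixation; system: 68-5-11 XiGFP fibroblast line; buffer or medium: DMEM plus 5-aza-dC sensitizer; control set: ellipticine 6 µM positive control; compound: one concentration, pinned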
beta cell repl: MIN6 beta-cell proliferation induction | MIN6 cells proliferation, ATPlite luminescence, 48 h; cells starved in 0.2% serum; 100% = growth in 10% serum | proliferation, % at 10 µM | 330,000 tested, 0.29% active;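 active means compounds whose signal lies at least 3.5 SD above the mean of all wells on their plate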;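 further: 0% = DMSO-treated cells in low-serum medium and 100% = 10% serum control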
T cell HTS: T cell immune modulation candidate; 2C CD8+ T cell-vesicle binding, flow cytometry; hits give low values; response (vesicle binding), % at 7 µM; 330,000 tested, 0.068% active;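 active means response, share of CD8 T cells binding vesicles, and their 90th percentile fluorescence all below set limits, cut at about 80% in these data, passing the limit was not always enough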;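 further: values below 100% mean blocked vesicle binding to the CD8+ T cells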
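Material: 2C TCR transgenic mouse naive CD8+ T cells, MACS-purified. Also added: QL9-charged Drosophila Ld/ICAM-1/B7-1 vesicles. Timing: binding 1.5 h at 37 °C. Measured by: high-throughput flow cytometry with anti-B7-1 and anti-CD8 staining. Read-out: percent CD8+ FL2 mean versus row control. Controls: Unloaded micro-vesicles (low), QL9 vesicles with 0.7% DMSO (high).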
Arr AP2 block: human beta-arrestin and AP2 interaction inhibition; AID 504490; inhibition, % at 10 µM; FITC-arrestin peptide / GST-AP2 beads, flow cytometry; AP2 beta2 appendage carries R879A mutation; 340,000 tested, 0.31% active;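 active means inhibition above a set limit, near 3 SD of compounds lacking own fluorescence, cut at about 54% in these data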;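 further: plate controls were DMSO wells for no effect and 5 µM unlabelled arrestin peptide for full effect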
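Material – GST-tagged AP2 beta2-adaptin appendage (R879A) on 4 µm glutathione beads · Probe or stimulus – fluorescein-tagged arrestin peptide at 50 nM final · Timing – 12 min plus 1 h, RT · Detection – bead flow cytometry, FITC channel · Read-out basis – inhibition as reduced fluorescein signal on beads, percent · Medium – PBS plus Tween 20 (0.05%) and BSA (0.1%)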
V-ATPase pH: regulators of yeast V-ATPase proton transport. S. cerevisiae, pHLuorin cytosolic pH fluorescence. response, % at 10 µM. 350,000 tested, 0.37% active. AID 504577; in the data active means response mostly above about 7.3%, no sharp cut-off; inactive means mostly below about 5.4%; further: actives read high
V-ATPase pH SP: yeast V-ATPase proton transport regulation | response, % at 10 µM | shares compounds with V-ATPase pH | AID 602197 | S. cerevisiae pHLuorin cytosolic pH | 980 tested, 2% active; in the data active means response above about 24%;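 further: plate controls were vehicle wells for no effect and positive control wells for full effect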
The depositor's hits bear a star; . = no result given.

SMILES	NTR1 ag	Xi reactivation	beta cell repl	T cell HTS	Arr AP2 block	V-ATPase pH	V-ATPase pH SP
Cc1cc(C)n2nc(SCC(=O)NC(=O)c3ccccc3Cl)nc2n1	-2.0	0.0	0.2	228.6	-3.7	9.8*	0.9
COc1ccccc1C(=O)NCCC(=O)N1CCN(C(=O)c2ccco2)CC1	0.8	-0.2	-1.4	.	-6.9	3.1	.
COc1ccc(CC(=O)N2CC(=O)N(CCc3ccccc3)C(=O)C2)cc1	1.6	.	-1.8	58.5	1.3	8.7*	-0.5
CCn1cc(C(=O)N[C@H](C(=O)O)C(C)C)c(=O)c2cc3c(cc21)OCO3	0.1	0.0	-0.8	221.9	-10.9	-1.8	.
O=C1C=CC(=Nc2ccc3c(c2)Cc2cc(F)ccc2-3)O1	.	0.0	.	.	41.0	11.7	99.6*
CC(C)[C@H](NC(=O)c1ccc(F)cc1)C(=O)NC1=NCCS1	1.5	0.7	-2.1	114.0	2.1	-1.6	-0.5
C[n+]1cc[nH]c1SCC(=O)c1ccc(Cl)cc1	2.4	0.1	-2.9	265.9	3.0	7.5*	3.9
N#C/C(=C(/O)COc1ccc(Br)cc1)c1nnc2n1CCCCC2	0.2	0.0	0.2	322.9	18.4	7.5*	-1.3
Cc1csc(SCC(=O)NC2CCC(C)CC2)n1 (centres undefined)	0.5	0.1	1.5	297.3	4.0	7.5*	-6.5
O=C(COC(=O)Cc1cccs1)Nc1cccc(S(=O)(=O)N2CCOCC2)c1	-1.2	0.3	-0.2	317.2	2.1	0.7	.
C=C1C(=O)O[C@@]23[C@H]1CC[C@@H](C)[C@@H]2CC[C@@]1(C)O[C@@H]31	-0.9	.	4.1	208.7	21.5	23.1*	0.1
CCCNS(=O)(=O)c1ccc2c(c1)n(C)c(=O)n2C	-0.8	0.2	-1.7	209.2	-5.7	-2.9	.
O=C(Nc1cccc(C(=O)O)c1)/C(=C\c1ccc2c(c1)OCO2)NC(=O)c1ccc(Br)o1	0.9	0.1	0.5	166.6	2.7	7.5*	3.5
COc1ccc(CC(=O)N(Cc2ccccc2)C(C)C)cc1	-0.4	0.2	-1.9	264.8	1.4	-0.2	.
C[C@@H]1CN([C@H](C)CO)C(=O)c2cc(NS(=O)(=O)c3cn(C)cn3)ccc2O[C@@H]1CN(C)CC1CC1	.	0.0	.	.	.	.	.
COC(=O)N1C(=O)[C@](CC(C)C)(c2ccccc2)N1C(=O)OC	.	0.0	.	335.3	-10.3	1.9	.
COC(=O)c1cc(Br)c(=O)n(-c2cc(C)on2)c1	-0.3	.	-0.9	178.0	0.4	8.0*	-2.5
COC/C=C/C1=CC2=CC(=O)C(C)(OC(=O)c3cnc4ccccc4n3)C(=O)C2=CN1C1CC1 (centres undefined)	1.7	-0.1	-0.4	729.6	26.3	12.0*	-3.0
CCOC(=O)c1n[nH]c2ccccc12	0.0	.	0.5	139.9	5.5	3.7	-3.9
CO[C@@H]1CN(C)C(=O)c2ccc(NS(=O)(=O)c3cn(C)cn3)cc2OC[C@@H](C)N(C)C[C@H]1C	.	0.3	.	.	.	.	.
Clc1ccc(CSC2=NCCCN2)cc1Cl	-0.2	.	-0.8	401.7	-0.8	1.6	-0.5
C[C@@H]1CN([C@H](C)CO)S(=O)(=O)c2ccc(C#CC3CCCC3)cc2O[C@@H]1CN(C)C(=O)c1cccc(F)c1	.	-0.7	.	.	.	.	.
NC(=O)c1cc(NC(=O)CCc2nc3ccccc3s2)cc(C(N)=O)c1	0.1	0.0	1.5	117.4	6.8	9.6*	3.7
COc1ccccc1NC(=O)N(C)C[C@H]1Oc2ncc(C#CC(C)C)cc2C(=O)N([C@@H](C)CO)C[C@@H]1C	.	-0.7	.	.	.	.	.
CCOC(=O)C1C(=O)CC(C)(O)C(C(=O)OCC)C1c1ccc(F)cc1 (centres undefined)	0.7	.	-0.3	86.1	-4.8	0.3	.
SMILES	NTR1 ag	Xi reactivation	beta cell repl	T cell HTS	Arr AP2 block	V-ATPase pH	V-ATPase pH SP
O=C(NCCNC(=O)c1ccc(F)cc1)c1ccc(F)cc1	-1.7	0.2	-1.7	600.0	0.4	0.4	0.8
Cc1c(NC(=O)c2cccc(NC(=O)COc3ccccc3C#N)c2)c(=O)n(-c2ccccc2)n1C	1.1	0.0	-5.8	.	45.6	14.6*	-0.5
CCOC(=O)/C(=N\O)C1=NC(C)(C)Cc2ccccc21	0.0	0.3	0.7	423.2	-3.7	-5.2	.
CC1Nc2nc(NC(=O)C(C)(C)C)[nH]c(=O)c2N(C)C1C (centres undefined)	0.8	0.1	0.9	213.8	9.4	12.4*	-0.5
CCOC(=O)CCCNC(=O)COC(=O)CCC(=O)c1ccc(F)cc1	-1.3	.	2.2	239.1	4.8	0.9	-2.9
O=C(C[C@H]1C=C[C@@H](NS(=O)(=O)c2ccc(F)cc2)[C@@H](CO)O1)NCc1ccc(Cl)c(Cl)c1	.	0.3	.	.	.	.	.
COc1ccc2nc(NCCNC(=S)NCCCN3CCOCC3)c(C#N)cc2c1	-0.2	0.0	0.4	285.5	-4.7	-0.5	.
COc1ccc(/C=C/C(=O)Nc2cc(C)nn2-c2nc3ccccc3[nH]2)cc1	8.2	0.7	-5.5	232.6	10.0	16.0*	-1.2
CC(C)[C@@H](C)NC(=O)N(C)C[C@H]1OCc2ccccc2-c2ccccc2C(=O)N([C@H](C)CO)C[C@H]1C	.	1.0	.	.	.	.	.
CCCc1nc2sc3c(c2c(=O)n1N)CCC3	0.2	.	-3.9	103.4	5.5	1.6	.
O=C(NCCS(=O)(=O)NC1CCCCC1)c1ccc2c(c1)OCO2	0.1	0.0	0.5	433.5	-10.7	7.1*	-1.6
CC(=O)N(C)C[C@@H]1Oc2ncc(-c3ccc(C#N)cc3)cc2C(=O)N([C@H](C)CO)C[C@@H]1C	.	-1.1	.	.	.	.	.
COc1ccc(N(CC(=O)Nc2cccc3ccccc23)S(C)(=O)=O)cc1	-0.8	0.0	-1.0	160.3	33.9	8.5*	-0.7
CC(C)C(=O)Nc1cc(=O)[nH]c2ncnn12	-0.4	.	-2.8	242.9	5.4	10.3*	-0.3
O=C(C[C@H]1CC[C@@H]2[C@H](COC[C@H](O)CN2S(=O)(=O)c2cccc(Cl)c2)O1)Nc1ccccc1	.	0.3	.	.	.	.	.
C=CCNC(=O)/C(=C\c1ccc([N+](=O)[O-])cc1)NC(C)=O	-0.7	.	-0.8	219.9	-6.5	12.7*	0.8
NC(=O)c1c(NC(=O)c2ccccc2Cl)sc2c1CCC2	5.6	0.0	-1.7	319.2	5.0	-5.0	.

High-throughput results deposited in PubChem BioAssay by several laboratories.
